The results in this text go back to ChEMBL document CHEMBL3351277, “Discovery and structure-activity relationship studies of irreversible benzisothiazolinone-based inhibitors against Staphylococcus aureus sortase A transpeptidase” (Bioorg Med Chem, 2014).

≈ marks a conversion by molar mass, not a printed value. Calls of active or inactive are those of the source. The rule behind the calls is not given here.

One test relates to Staphylococcus aureus. The test is described as follows: Antibacterial activity against Staphylococcus aureus ATCC 25904 after 24 hrs by broth dilution method. It counts as functional. The following applies: ATCC 25904, 24 h. The method, boiled down:
(§1)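 Broth microdilution, 0.1–500 µg/mL in Mueller Hinton broth for S. aureus and S. epidermidis and Luria Bertani broth for E. coli. Inoculum was log-phase culture at OD600 0.1, incubated 24 h at 37 °C, with growth read as A600. Triplicates, repeated three times.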

In test [1] the test system is Staphylococcus epidermidis. Briefly: Antibacterial activity against Staphylococcus epidermidis ATCC 12228 after 24 hrs by broth dilution method. The following applies: ATCC 12228, 24 h. It counts as functional. The method, boiled down:
as §1
For orientation: Broth dilution looks for growth in wells or tubes with falling amounts of substance.

A further test has as its system Escherichia coli. Briefly: Antibacterial activity against Escherichia coli ATCC 25922 after 24 hrs by broth dilution method. It counts as functional. The settings on record: ATCC 25922, 24 h. In outline:
as §1

A short description of test [2]: Cytotoxicity against Swiss mouse NIH/3T3 cells after 48 hrs by MTT assay. It counts as cell-based. The settings on record: NIH3T3, 48 h. The method, boiled down:
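NIH 3T3 fibroblasts were seeded in DMEM with 10% FCS and rested 24 h, then exposed to graded compound concentrations for 48 h. Medium was replaced with phenol-red-free medium plus 1 mM MTT for 3 h, then 1% SDS–HCl was added for 4 h. A570 was read. IC50 was the 50% proliferation inhibition versus untreated control, from nonlinear dose–response regression.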
Background: Tetrazolium dyes change colour on reduction, which living cells bring about.

A further test concerns the target T1, Sortase A (Staphylococcus aureus, UniProt Q9S446).
T1 sequence (Q9S446 whole entry): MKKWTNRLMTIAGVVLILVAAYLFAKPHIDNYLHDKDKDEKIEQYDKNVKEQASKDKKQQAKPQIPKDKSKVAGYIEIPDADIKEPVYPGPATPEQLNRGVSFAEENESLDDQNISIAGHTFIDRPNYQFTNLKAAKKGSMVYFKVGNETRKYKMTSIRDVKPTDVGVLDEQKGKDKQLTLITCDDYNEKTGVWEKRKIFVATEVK
Briefly: Inhibition of Staphylococcus aureus sortase A using dabcyl-QALPETGEE-edans as substrate incubated for 1 hr prior to substrate addition measured at 1 min interval for 1 hr by FRET analysis. The method, boiled down:
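Recombinant S. aureus SrtA catalytic domain (residues 1–59 deleted, C-terminal His6; E. coli BL21(DE3), Ni-NTA then gel filtration), 10 µM, preincubated 1 h at 37 °C with increasing inhibitor concentrations in 50 mM Tris-HCl pH 7.5, 5 mM CaCl2, 150 mM NaCl; then 20 µM substrate added. Fluorescence (ex 350/em 495 nm) read each minute for 1 h; progress curves constructed for IC50.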

The target in test [3] is T2, Sortase A (Staphylococcus aureus) (UniProt Q9S446).
T2 sequence (whole entry): T1 sequence (Q9S446 whole entry)
The test is described as follows: Irreversible binding affinity to Staphylococcus aureus sortase A by 15N-1H HSQC NMR spectroscopy. In outline:
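2D 15N–1H HSQC used 15N-labelled SrtAΔN59-6His (E. coli BL21(DE3), M9 with 15N-ammonium) at 0.3 mM. Buffer was 20 mM sodium acetate, 50 mM NaCl, 10 mM CaCl2, pH 6.0, 6% D2O. Inhibitor (100 mM stock in DMSO-d6) was added stepwise with a spectrum after each addition. Reversibility was checked by HSQC after dialysis against NMR buffer (100-fold dilution).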

In the case of `C=CS(=O)(=O)c1ccccc1` [(ETHENYLSULFONYL)BENZENE], the minimal inhibitory concentration (MIC) (against Staphylococcus aureus; in test [1]; against Escherichia coli) was > 2960 µM throughout. This molecule also returned a half-inhibitory concentration (IC50) in test [2] of 7.91 µM.

Turning to `O=C(Cn1sc2ccccc2c1=O)NC12CC3CC(CC(C3)C1)C2`, the IC50 was determined as 6.11 µM at Sortase A (read-out: IC50) and 1.27 µM in test [2]. Moreover, the MIC against Staphylococcus aureus was 2.92 µM (≈ 1 µg/mL); in test [1], 1.46 µM (≈ 0.5 µg/mL); with Escherichia coli, > 1500 µM. Also, in test [3], the result was Active.

For `O=C(Cn1sc2ccccc2c1=O)NNC(=O)C12CC3CC(CC(C3)C1)C2`, the figures for the IC50 (at Sortase A (read-out: IC50); in test [2]) were 3.8 µM and 14.4 µM, respectively. Also, the MIC in the test with Staphylococcus aureus is 41.5 µM (≈ 16 µg/mL); in test [1], 10.4 µM (≈ 4 µg/mL); with Escherichia coli it was > 1300 µM.

Regarding `CC12CC3(C)CC(O)(C1)CC(NC(=O)Cn1sc4ccccc4c1=O)(C2)C3`, the 50% inhibitory concentration (IC50) at Sortase A (read-out: IC50) was 3.87 µM; in test [2] it was 1.33 µM. In addition, the minimum inhibitory concentration (MIC) in the test with Staphylococcus aureus is 20.7 µM (≈ 8 µg/mL); in test [1], 20.7 µM (≈ 8 µg/mL); in the test with Escherichia coli, > 1290 µM.

With `O=C(CCn1sc2cccc(F)c2c1=O)NNC(=O)C12CC3CC(CC(C3)C1)C2`, the half-inhibitory concentration (IC50) was 3.39 µM at Sortase A (read-out: IC50) and 1.67 µM in test [2]. Also, the minimal inhibitory concentration (MIC) in the test on Staphylococcus aureus was 38.3 µM (≈ 16 µg/mL); in test [1], 19.2 µM (≈ 8 µg/mL); with Escherichia coli, > 1200 µM.

Consider `O=C(CCn1sc2cccc(F)c2c1=O)NC12CC3CC(CC(O)(C3)C1)C2`, for which the 50% inhibitory concentration (IC50) on Sortase A (read-out: IC50) was 6.26 µM; in test [2] it was 1.34 µM. Further, the MIC is 164 µM (≈ 64 µg/mL) against Staphylococcus aureus, 164 µM (≈ 64 µg/mL) in test [1] and > 1280 µM with Escherichia coli.

On to `CC12CC3(C)CC(O)(C1)CC(NC(=O)CCn1sc4ccccc4c1=O)(C2)C3`, for which the half-inhibitory concentration (IC50) on Sortase A (read-out: IC50) came out at 7.06 µM; in test [2], 7.52 µM. Also, the figures for the MIC (against Staphylococcus aureus; in test [1]; against Escherichia coli) were 40 µM (≈ 16 µg/mL), 40 µM (≈ 16 µg/mL) and > 1250 µM, respectively.

In the case of `CN(C)CCC(=O)c1ccc(Cl)c(Cl)c1`, the 50% inhibitory concentration (IC50) at Sortase A (read-out: IC50) amounted to 16.9 µM; in test [2], 9.71 µM. The MIC against Staphylococcus aureus is 113 µM (≈ 27.9 µg/mL); in test [1], 56.6 µM (≈ 13.9 µg/mL); against Escherichia coli, > 1770 µM.

`O=C(CN1Cc2ccccc2C1=O)NC12CC3CC(CC(C3)C1)C2`: the figures for the IC50 entry (on Sortase A; in test [2]) were “Not Active” and 263 µM, respectively. Moreover, the minimal inhibitory concentration (MIC) (in the test on Staphylococcus aureus; in test [1]; against Escherichia coli) was > 1540 µM each time.

`O=C(CCn1sc2ccccc2c1=O)NNC(=O)C12CC3CC(CC(C3)C1)C2`: the IC50 at Sortase A (read-out: IC50) came out at 4.22 µM; in test [2], 12.2 µM. The minimum inhibitory concentration (MIC) is 20 µM (≈ 8 µg/mL) against Staphylococcus aureus, 10 µM (≈ 4 µg/mL) in test [1] and > 1250 µM in the test with Escherichia coli.

For the molecule `COC(=O)C12CC3CC(CC(N)(C3)C1)C2.Cl`, the values for the half-inhibitory concentration (IC50) entry (against Sortase A; in test [2]) were “Not Active” and 2290 µM, respectively. The minimal inhibitory concentration (MIC) (against Staphylococcus aureus; in test [1]; in the test on Escherichia coli) was > 2030 µM each time.

As for `CC12CC3CC(C)(C1)CC(NC(=O)CCn1sc4cccc(F)c4c1=O)(C3)C2`, the values for the concentration for half-maximal inhibition (IC50) (on Sortase A (read-out: IC50); in test [2]) were 4.07 µM and 9.89 µM, respectively. In addition, the MIC with Staphylococcus aureus was 39.7 µM (≈ 16 µg/mL); in test [1], 2.48 µM (≈ 0.998 µg/mL); in the test with Escherichia coli it was > 1240 µM.

For the molecule `CC12CC3CC(C)(C1)CC(NC(=O)CCn1sc4ccccc4c1=O)(C3)C2`, the IC50 at Sortase A (read-out: IC50) was 4.62 µM; in test [2], 4.23 µM. Moreover, the results for the minimal inhibitory concentration (MIC) (against Staphylococcus aureus; in test [1]; with Escherichia coli) were 20.8 µM (≈ 8 µg/mL), 20.8 µM (≈ 8 µg/mL) and > 1300 µM, respectively.

In the case of `COC(=O)C12CC3CC(CC(NC(=O)CCn4sc5cccc(F)c5c4=O)(C3)C1)C2`, the figures for the IC50 (on Sortase A (read-out: IC50); in test [2]) were 5.06 µM and 8.02 µM, respectively. Further, the MIC is 37 µM (≈ 16 µg/mL) with Staphylococcus aureus, 18.5 µM (≈ 8 µg/mL) in test [1] and > 1160 µM in the test on Escherichia coli.

Regarding `O=C(CCn1sc2ccccc2c1=O)NC12CC3CC(CC(O)(C3)C1)C2`, the IC50 at Sortase A (read-out: IC50) turned out to be 6.44 µM; in test [2], 7.13 µM. Besides, the minimal inhibitory concentration (MIC) was 43 µM (≈ 16 µg/mL) in the test with Staphylococcus aureus, 85.9 µM (≈ 32 µg/mL) in test [1] and > 1340 µM against Escherichia coli.

Consider `COC(=O)C12CC3CC(CC(NC(=O)CCn4sc5ccccc5c4=O)(C3)C1)C2`, for which the values for the concentration for half-maximal inhibition (IC50) (on Sortase A (read-out: IC50); in test [2]) were 5.08 µM and 12.1 µM, respectively. For the same molecule, the minimum inhibitory concentration (MIC) is 38.6 µM (≈ 16 µg/mL) against Staphylococcus aureus, 19.3 µM (≈ 8 µg/mL) in test [1] and > 1210 µM in the test on Escherichia coli.

For the molecule `CC12CC3CC(C)(C1)CC(NC(=O)Cn1sc4ccccc4c1=O)(C3)C2`, the figures for the IC50 (on Sortase A (read-out: IC50); in test [2]) were 4.99 µM and 4.09 µM, respectively. In addition, the MIC in the test on Staphylococcus aureus is 86.4 µM (≈ 32 µg/mL); in test [1], 43.2 µM (≈ 16 µg/mL); against Escherichia coli, > 1350 µM.

Consider `CC12CC3(C)CC(O)(C1)CC(NC(=O)CCn1sc4cccc(F)c4c1=O)(C2)C3`, for which the IC50 came out at 3.96 µM on Sortase A (read-out: IC50) and 2.17 µM in test [2]. Further, the values for the minimum inhibitory concentration (MIC) (against Staphylococcus aureus; in test [1]; against Escherichia coli) were 38.2 µM (≈ 16 µg/mL), 38.2 µM (≈ 16 µg/mL) and > 1190 µM, respectively.

As for `O=C(CCn1sc2cccc(F)c2c1=O)NC12CC3CC(CC(C3)C1)C2`, the IC50 at Sortase A (read-out: IC50) is 4.01 µM; in test [2] it was 0.9 µM. Besides, the minimum inhibitory concentration (MIC) against Staphylococcus aureus was 85.5 µM (≈ 32 µg/mL); in test [1] it was 10.7 µM (≈ 4 µg/mL); in the test with Escherichia coli, > 1340 µM.

With `O=C(CCn1sc2ccccc2c1=O)NC12CC3CC(CC(C3)C1)C2`, the IC50 stood at 3.81 µM on Sortase A (read-out: IC50) and 5.95 µM in test [2]. The minimum inhibitory concentration (MIC) against Staphylococcus aureus was 22.4 µM (≈ 8 µg/mL); in test [1], 5.61 µM (≈ 2 µg/mL); in the test with Escherichia coli, > 1400 µM.

`O=C(O)CCn1sc2ccccc2c1=O`: the IC50 was determined as 12.8 µM at Sortase A (read-out: IC50) and 21.8 µM in test [2]. Moreover, the MIC with Staphylococcus aureus amounted to 287 µM (≈ 64 µg/mL); in test [1], 287 µM (≈ 64 µg/mL); in the test on Escherichia coli, 71.7 µM (≈ 16 µg/mL).

As for `Cl.NC12CC3CC(CC(C3)C1)C2` [AMANTADINE HYDROCHLORIDE], the IC50 entry against Sortase A was “Not Active”; in test [2] it was 2290 µM. The MIC (against Staphylococcus aureus; in test [1]; in the test with Escherichia coli) was > 2660 µM each time.

Broadly, the MIC is the lowest concentration that inhibits growth of the organism. The low end stands for inhibition by little substance, the high end for a need for much substance. By IC50 is commonly meant the concentration that gives 50% inhibition.
